Data set [1] addresses Human immunodeficiency virus type 1 integrase (Human immunodeficiency virus 1, UniProt Q7ZJM1). The experiment in a line: Inhibitory activity against integrase as yield of terminal cleavage products. The procedure, abridged: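 Purified HIV-1 integrase incubated with an end-labeled substrate oligonucleotide across a compound titration. Products separated by electrophoresis and visualized by autoradiography; terminal cleavage product quantitated relative to positive control without inhibitor.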

In data set [2] the test system is Molluscum contagiosum virus. The experiment in a line: The relaxation activity of MCV topoisomerase was assayed at 500 electrophoresis; No Inhibition. The class given is functional, organism-based. The gist of the method: (§1)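 Type 1B topoisomerase of molluscum contagiosum virus; relaxation of supercoiled plasmid DNA monitored by mobility shift on agarose gel electrophoresis.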

A short description of data set [3]: The compound was tested for toxicity using MTT cytotoxicity assay in Hela cell culture, activity expressed as LD50 value. The data set is classed as cell-based. The note with it: human, HeLa cells; read-out: LD50 (the source's name). The gist of the method: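 HeLa cells in culture exposed to a range of compound concentrations; viability read out with MTT dye; LD50 derived from the concentration series.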
In general terms: Tetrazolium assays rely on reduction of a dye to a coloured formazan, in cell work by metabolically active cells.

The test system of data set [4] is Molluscum contagiosum virus. Kind of data set: The relaxation activity of MCV topoisomerase was assayed at 100 electrophoresis; No Inhibition. The data set is classed as functional, organism-based. The procedure, abridged:
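Counterscreen against the type 1B topoisomerase of molluscum contagiosum virus (MCV). Relaxation of supercoiled plasmid DNA was followed by the change in its mobility on agarose gel electrophoresis, with compound present.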

For data set [5], the system named is Molluscum contagiosum virus. Kind of data set: The relaxation activity of MCV topoisomerase was assayed at 170 electrophoresis; No Inhibition. The class given is functional, organism-based. The gist of the method:
as §1

Data set [6] deals with Human immunodeficiency virus 1. The experiment in a line: The compound was tested in vitro for inhibition of PIC (preintegrated complexes) from HIV-1 infected cells. The class given is functional. The procedure, abridged:
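Preintegration complexes isolated from HIV-1-infected cells used as integration source; mixed with naked DNA target and incubated 37 °C for 1 h in presence of compound.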

This note sets out measurements from ChEMBL document CHEMBL1132222, “Lamellarin alpha 20-sulfate, an inhibitor of HIV-1 integrase active against HIV-1 virus in cell culture” (J Med Chem, 1999).

Values joined by “and” are separate entries in the source; they are usually repeats but may differ in a detail not shown here. Equal entries are not always repeated. Active and inactive are the calls of the source. The rule behind the calls is not given here.

Human immunodeficiency virus type 1 integrase, sequence (Q7ZJM1 whole entry): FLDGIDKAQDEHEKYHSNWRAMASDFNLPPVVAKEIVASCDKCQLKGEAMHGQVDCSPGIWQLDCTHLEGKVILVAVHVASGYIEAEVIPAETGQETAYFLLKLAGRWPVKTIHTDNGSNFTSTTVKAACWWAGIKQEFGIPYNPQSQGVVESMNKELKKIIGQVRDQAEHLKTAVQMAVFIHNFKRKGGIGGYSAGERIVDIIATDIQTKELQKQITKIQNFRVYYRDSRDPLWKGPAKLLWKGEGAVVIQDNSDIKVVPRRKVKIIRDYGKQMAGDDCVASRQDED

Turning to `COc1ccc(-c2c3n(c4c(=O)oc5cc(OS(=O)(=O)O)c(OC)cc5c24)C(O)Cc2c-3cc(OC)c(OC)c2OC)cc1O` (centres undefined), the IC50 (usually the point on the concentration scale where inhibition reaches its midpoint) in data set [1] was 73 µM and 51 µM. The inhibition entry in data set [2] was “inactive”. Further, the CC50 in data set [3] was 130 µM.

Regarding `COc1ccc(-c2c3n(c4c(=O)oc5cc(OS(=O)(=O)O)c(OC)cc5c24)CCc2cc(OC)c(OC)cc2-3)cc1O`, the IC50 in data set [1] was 34 µM and 25 µM. For the same molecule, in data set [2], the inhibition entry is “inactive”. Moreover, the CC50 in data set [3] is 145 µM.

Turning to `COc1ccc(-c2c3c4cc(OC)c(O)cc4oc(=O)c3n3ccc4cc(O)c(OC)cc4c23)cc1O`, the IC50 in data set [1] is 18 µM and 19 µM. Besides, the inhibition result in data set [4] was “inactive”. Besides, the CC50 in data set [3] came out at 5 µM.

Consider `COc1ccc(-c2c3c4cc(OC)c(O)cc4oc(=O)c3n3ccc4c(OC)c(OC)c(OC)cc4c23)cc1O`, for which the IC50 in data set [1] is 19 µM and 14 µM. Also, the inhibition result in data set [5] was “inactive”. Further, the CC50 in data set [3] is 28 µM.

`COc1ccc(-c2c3n(c4c(=O)oc5cc(O)c(OC)cc5c24)CCc2c-3cc(OC)c(OC)c2OC)cc1O`: the IC50 in data set [1] is 27 µM and 24 µM. Also, the inhibition entry in data set [4] was “inactive”. Further, in data set [3], the CC50 was 27 µM.

Turning to `COc1ccc(-c2c3c4cc(OC)c(OS(=O)(=O)O)cc4oc(=O)c3n3ccc4cc(OC)c(OC)cc4c23)cc1O`, the IC50 is 16 µM and 22 µM in data set [1]; 88 µM in data set [6]. Also, the inhibition result in data set [5] is “inactive”. Besides, in data set [3], the CC50 was 274 µM.
